In the EternaBench riboswitch data:

Test system: MS2 coat protein
Experiment: apparent Kd, MS2 coat protein; higher = weaker binding; RNA-MaP array; tryptophan 2.4 mM where present
Method in brief: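 SNAP-549-labelled MS2 coat protein, doubled from 0.7 or 1.5 nM to 3 µM, was titrated over designs transcribed by stalled E. coli RNA polymerase on Illumina sequencing-chip clusters. Titrations were run without and then with constant ligand in 100 mM Tris-HCl pH 7.5, 80 mM KCl, 4 mM MgCl2, BSA, DTT, yeast tRNA and Tween-20. The apparent Kd is the median of filtered per-cluster fits to green signal normalised to red-channel RNA signal and control-cluster median Fmax.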

[1] = designed as: OFF switch for tryptophan, no ligand
[2] = ligand present: tryptophan, designed as: OFF switch for tryptophan
[3] = designed as: ON switch for tryptophan, no ligand
[4] = ligand present: tryptophan, designed as: ON switch for tryptophan

Sequence | apparent Kd [1] [nM] | apparent Kd [2] [nM] | apparent Kd [3] [nM] | apparent Kd [4] [nM]
CACGAAAGAUCGGCCGCCACUAUUUGAUGUGUUCUUUCACAUGAGGAUCACCCAUGUUCUUAUUAUAGGACCGGGAUUGAGCGUG | 83.8 | 64.3 | – | –
AGUCUGGACUCGGCCGCCACUCGUGAUGCUUUGGCACAUGAGGAUCACCCAUGUGGUCGGCCUUAGAGGACCGGGAGUACCAGUC | – | – | 56.1 | 13.7
AAUUAUCAGUCGGCCGCCACUGACACAUGAGGAUCACCCAUGUAACUUGGGUUAAAUUUACUGAACAGGACCGGGACAAAGGCUA | 179 | 236 | – | –
UGUGGGCGCACGGCCGCCACUGUCUUCAUCUGUUUGUCUACAUGAGGAUCACCCAUGUUGGUUUACAGGACCGGGUGCAUCUAUG | – | – | 45.2 | 30.1
UACUUGCUGACGGCCGCCACUAGAACAUGAGGAUCACCCAUGUAUCUAGUGGCAAUCCUCAUGACUAGGACCGGGUCAGCAAGAU | 9.71 | 9.56 | – | –
CAAAUAAGAACAAACAAAUAACGGUUUUCGCGAGGACCGGUACGGCCGCCACUCGUGUGAAAUAACACAUGAGGAUCACCCAUGU | – | – | 36.1 | 20.6
AUUGUGAAGUCGGCCGCCACUGCAUAGUUUAACCACAUGUAACAUGAGGAUCACCCAUGUAAUGACAGGACCGGGACAAUAGUAA | – | – | 28 | 21.1
GGUAUGUAUUCGGAAACGAAUGCAUACCAACGAGGACCGGUACGGCCGCCACUCGCCGUCCUCAAACAUGAGGAUCACCCAUGUA | 25.9 | 68.5 | – | –
UGUGCAUGAGUUGUAAAAGCUCAUGGGCAUCGAGGACCGGUACGGCCGCCACUCGGCUGUACAUGAGGAUCACCCAUGUCAGGGU | – | – | 302 | 567
CACGAAAGAUCGGCCGCCACUAAUCUAUGUGUACUAGCACAUGAGGAUCACCCAUGUUCUUGCGUUAGGACCGGGAUUGAGCGUG | 22.2 | 18.8 | – | –
AUAACAUGAGGAUCACCCAUGUAUUGGUUACGAGGACCGGUACGGCCGCCACUCGUAUUUUGGUGGUAUUUUGUAUAUAUGAUAA | – | – | 26.8 | 26.3
UCAUAAGUACCGGUCCUCAGAUCCUCAUGACGAGGACCGGUACGGCCGCCACUCGAAACAUGAGGAUCACCCAUGUAAUAAUACU | 24.1 | 23.6 | – | –
AUGACUAACAAAGAAGAUAAAAUGGGUGAACGAGGACCGGUACGGCCGCCACUCGGACAUGAGGAUCACCCAUGUCCAUGUGCAA | 22.3 | 28.7 | – | –
AAUAAACAUGAGGAUCACCCAUGUAGGGUGCGAGGACCGGUACGGCCGCCACUCGGGUGAAAACAUGAGGAUCACCCAUGUUAAA | 198 | 420 | – | –
AACAGUUGGUCGGCCGCCACUACAUGAGGAUCACCCAUGUAGCGCGUUCUGCUCCAGGGCUCAUCUAGGACCGGGACACGAGUGU | 15.1 | 16 | – | –
UCGGAGAAGUCGGCCGCCACUGAACUCUUGUUCUACAUGAGGAUCACCCAUGUUCCUUUGUUUAACAGGACCGGGACUUAUACGA | – | – | 224 | 96.3
CCUAUGCAGUCGGCCGCCACUGAACAUGAGGAUCACCCAUGUUAUUAUAAAUAUGGUCCUAAAAUCAGGACCGGGACUGUAUAGG | 68 | 228 | – | –
AACGGUCGUACCGGAAUGAUCCUCAUGUAACGAGGACCGGUACGGCCGCCACUCGAUAACAUGAGGAUCACCCAUGUAAUAAUAA | 12.9 | 11 | – | –
GUAUAUUGAAAACAAUAUACAGUGGGUGAACGAGGACCGGUACGGCCGCCACUCGGACAUGAGGAUCACCCAUGUCCAUGUGAAA | 17 | 35.2 | – | –
UCAUAAGUACCGGUCCUCAGAUCCUCAUGACGAGGACCGGUACGGCCGCCACUCGAAACAUGAGGAUCACCCAUGUAAUAAUAUU | 21.3 | 19 | – | –

Sequence | apparent Kd [1] [nM] | apparent Kd [2] [nM] | apparent Kd [3] [nM] | apparent Kd [4] [nM]
AUACAUGAGGAUCACCCAUGUGAUGGCCGGCGAGGACCGGUACGGCCGCCACUCGUGAUCCGUCCUGAGAGCAAAGCCCUCAACA | – | – | 82.1 | 102
CUAUGCAGGUCGGCCGCCACUACACACAUGAGGAUCACCCAUGUAGUUACUGGGUGAAGUGGCAGUAGGACCGGGACCUGCAUAU | – | – | 257 | 360
UUAUAAGUACCGGUCCUCAGAUCCUCAUGACGAGGACCGGUACGGCCGCCACUCGAAACAUGAGGAUCACCCAUGUAAUAAUAUC | 23.8 | 24.7 | – | –
UAUAGUACCAGACAUGAGGAUCACCCAUGUCGAGGACCGGUACGGCCGCCACUCGGCAGUUUGCGUCCUCAGGUACUCCGGGUCA | 13.9 | 16.6 | – | –
CUACAUUUGUAGAAACCGGUCAACAAUAAUCGAGGACCGGUACGGCCGCCACUCGUAUAAUUUUAUACAUGAGGAUCACCCAUGU | – | – | 13.5 | 13.4
AUAACAUGAGGAUCACCCAUGUAUUGGUAACGAGGACCGGUACGGCCGCCACUCGAAUUUUGGUGGUAUAAUAUAUAUAUGAUUA | – | – | 21 | 20.6
AGCGUUCGGUUUAUGCCGGACAAUGGGUGACGAGGACCGGUACGGCCGCCACUCGGGCGCCCGGUUACAUGAGGAUCACCCAUGU | – | – | 258 | 30.1
UAAUGCAGGUCGGCCGCCACUACACACAUGAGGAUCACCCAUGUAGUUACUGGGUGAAGUGGCAGUAGGACCGGGACCUGCAUAA | – | – | 419 | 516
AAUGUAUGGCACAUGAGGAUCACCCAUGUGCGAGGACCGGUACGGCCGCCACUCGGUCCUGGAUUCUUAUUACUAUACAUUAAUG | 14.5 | 16.7 | – | –
UCGUUUGAGGCGGCCGCCACUGGUCUCAUGGUCAACAUGAGGAUCACCCAUGUAUCUUUGCUAAGCAGGACCGGGCCUCGAGCGA | 66.7 | 36.8 | – | –
GCAACGCUGUCGGCCGCCACUUUUACAUUGGCCGUGCUGUCUCUACAUGAGGAUCACCCAUGUGGAAGGACCGGGACAGCACACU | 29 | 64 | – | –
GGUACAUGAGGAUCACCCAUGUAUUAGUGCCGAGGACCGGUACGGCCGCCACUCGCUUCACAUGAGGAUCACCCAUGUGUCACAG | – | – | 32 | 40.8
AGCACUGUGACGGCCGCCACUACAUAUAGGGUGGUCAGGCCCAUAAUACAUGAGGAUCACCCAUGUAGGACCGGGUCUCAGUGCA | 16.8 | 12.1 | – | –
UACUUGCUGACGGCCGCCACUAGAACAUGAGGAUCACCCAUGUACCCGGUCCUACAUGGGAUGACUAGGACCGGGUCAGCAAGAU | 40.9 | 141 | – | –
AUUCAUGGAAACAUGAGAUAUCCUACCGGUCGAGGACCGGUACGGCCGCCACUCGGUUGGUGGCACAUGAGGAUCACCCAUGUUA | – | – | 291 | 265
CUACAUUUGUAGAAACCGGUCACCAUUACUCGAGGACCGGUACGGCCGCCACUCGUGUCAUGUGAUACAUGAGGAUCACCCAUGU | – | – | 22 | 23.1
AGUUUAGACACGGCCGCCACUCGUGACAGAUUUCGCAGUGGUCAACAUGAGGAUCACCCAUGUCUGAGGACCGGGUGUUGAGUUU | 44.1 | 259 | – | –
AUAUAUACAUGAGGAUCACCCAUGUUAUUUCGAGGACCGGUACGGCCGCCACUCGAUAGAGUAGAAGUAAAUUUUGAUUCAUGUA | – | – | 20.6 | 18.1
GGGCGCGUGGACUGGCGUGCUCCGCUCCGUCGAGGACCGGUACGGCCGCCACUCGACAUGAGGAUCACCCAUGUGUGAGCUCGCG | 152 | 474 | – | –
AUAUAUACAUGAGGAUCACCCAUGUUAUUUCGAGGACCGGUACGGCCGCCACUCGAUAGAGUAGAAGUAAAUUUUGUUACAUGUA | – | – | 11.1 | 11.4
